ERAP1 HTS inh: ERAP1 (human) enzyme inhibition | 340,000 tested, 0.15% active | AID 652197 | inhibition, % at 10.7 µM | recombinant ERAP1, Leu-AMC fluorescence, 60 min | Q9NZ08;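 active = mean replicate inhibition of at least 30%, or all replicates individually reaching that 30% level; inactive = mean below 30% and not every replicate reaching it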
Ecoli rRNA inh: inhibits bacterial ribosomal RNA function over humanized ribosomes. 350,000 tested, 1.6% active. E. coli WT GFP vs humanized-ribosome RFP mutants, fluorescence, 24 h; active compounds read low; DMSO median 0, no signal -100. GFP signal change (wild-type ribosome), % (no concentration beside the values);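 active = significant combined selectivity score with lowered wild-type GFP, culture density cut under 30%, mutant RFP and density less affected; inactive = any of these conditions unmet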
E-selectin induc: induces E-selectin expression in human endothelial cells; activation, % at 7.58 µM; 260,000 tested, 0.37% active; AID 686992; HUVEC E-selectin immunofluorescence imaging; normalized: neutral wells 0, TNF-alpha wells 100;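 active = mean E-selectin-positive cell signal at least 10% of the positive control, reached in at least 60% of replicates, without over 20% cell loss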
Target sequence (P16581 whole entry, looked up): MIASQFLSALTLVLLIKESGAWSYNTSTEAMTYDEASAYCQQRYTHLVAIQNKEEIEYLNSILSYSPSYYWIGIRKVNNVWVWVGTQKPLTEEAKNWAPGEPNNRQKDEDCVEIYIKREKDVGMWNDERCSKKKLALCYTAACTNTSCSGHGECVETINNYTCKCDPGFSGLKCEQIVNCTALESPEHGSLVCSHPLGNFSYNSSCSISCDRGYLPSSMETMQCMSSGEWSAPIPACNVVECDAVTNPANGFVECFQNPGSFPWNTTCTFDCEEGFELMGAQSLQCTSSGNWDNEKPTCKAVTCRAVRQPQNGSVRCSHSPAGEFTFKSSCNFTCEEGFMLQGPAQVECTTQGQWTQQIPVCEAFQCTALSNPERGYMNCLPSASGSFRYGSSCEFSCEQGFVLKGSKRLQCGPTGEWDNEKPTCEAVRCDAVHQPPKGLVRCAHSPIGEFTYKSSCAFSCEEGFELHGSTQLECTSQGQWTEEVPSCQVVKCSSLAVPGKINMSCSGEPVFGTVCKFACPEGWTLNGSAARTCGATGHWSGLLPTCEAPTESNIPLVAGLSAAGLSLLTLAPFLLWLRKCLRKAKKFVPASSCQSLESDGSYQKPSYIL
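Test system: HUVEC; input: 3,000 HUVEC/well; measured by: immunofluorescence imaging; read-out: % PE-positive cells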
MLL AF4-AF9 inh: inhibitors of human MLL-AF4/AF9 interaction; P42568; AlphaScreen, biotin-AF4 peptide binding to FLAG-AF9; inhibition, % at 10 µM; 350,000 tested, 0.47% active;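 active = every replicate reaching a set inhibition limit, whatever the replicate mean, cut at about 25% in these data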
SIRT5 block: inhibitors of human sirtuin-5 desuccinylase; Q9NXA8; Purified SirT5, succinyl-peptide AMC, trypsin-coupled fluorescence; inhibition, % at 15 µM; 330,000 tested, 1.1% active; AID 652115; in the data active = inhibition above about 15%
S100A4 inh HTS: S100A4-myosin IIA interaction inhibition. P26447. S100A4/TAMRA-MyoIIA peptide fluorescence polarization. inhibition, % at 10.7 µM. 360,000 tested, 0.14% active. AID 652163;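 active = mean inhibition of at least 70% across replicates, with every replicate also reaching that level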
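Material: S100A4 monomer protein | Medium: HEPES pH 7.2 with CaCl2, KCl, NaCl, DTT, Triton | Reagent: Labelled myosin peptide probe, 5 nM | Doses: One dose per compound | Times: 5 min incubation before reading | Benchmarks: Neutral control DMSO, positive control TFP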
A number is an active result; 0 = inactive; ? = inconclusive; - = no result given. This is a sample that favours compounds with a hit; in the whole collection about 3.4% have one here.

SMILES	ERAP1 HTS inh	Ecoli rRNA inh	E-selectin induc	MLL AF4-AF9 inh	SIRT5 block	S100A4 inh HTS
O=c1cc(CSc2nnnn2-c2ccc(O)cc2)nc2sccn12	0	0	0	0	38.3	0
CNC[C@@H]1Oc2c(NC(=O)NC(C)C)cccc2C(=O)N([C@@H](C)CO)C[C@H]1C	0	0	0	0	0	0
O=C1CCCn2cc(nn2)COCC2CCCN12 (centres undefined)	0	0	-	0	0	?
COc1ccc(NS(=O)(=O)c2nnc(NC(=O)c3ccccc3F)s2)cc1	0	-10.4	0	0	0	0
COc1ccc(/C=C/C(=O)NNC(=O)c2cc(C)oc2C)cc1	0	0	-	0	22.6	0
CCOC(=O)C[n+]1ccc2c([nH]c3ccccc32)c1C	51	0	-	0	0	0
CCOC(=O)c1sc(NC(=O)CSc2nccn2C)nc1C	0	0	0	0	16.3	0
N/C(=N\OC(=O)Cc1ccc(Cl)cc1)c1ccncc1	0	-22	0	0	0	0
COCc1cn([C@@H]2C[C@@H]3O[C@H](CO)CC[C@@H]3O[C@@H]2CCc2ccc(-c3ccc(OC)cc3)cc2)nn1	0	-	-	-	0	0
CCOC(=O)c1c(NC(=O)CN2CCCCC2)sc2c1CCN(C(=O)OCC)C2	0	-38.3	-	0	0	0
O=C(C1CCOCC1)N1C[C@@H]2N[C@H](C1)C2c1ccc(-c2ccccc2F)cc1 (some centres undefined)	-	0	0	-	-	-
COc1ccc(/C(O)=C2/C(=O)C(=O)N(CCCN3CCOCC3)C2c2ccc(OC)cc2)cc1 (centres undefined)	0	0	-	0	81	0
O=C(c1cc(=O)[nH]c2ccccc12)N1CCN(c2ccc([N+](=O)[O-])cc2)CC1	-	0	33	0	0	0
COc1ccc(CN(C)C[C@H]2Oc3c(NC(=O)Nc4ccc(F)cc4)cccc3C(=O)N([C@@H](C)CO)C[C@H]2C)cc1	0	0	0	0	0	0
COC(=O)c1cc2oc3ccccc3c2n1Cc1ccccn1	0	-44	-	-	0	0
COc1cc(OC)c2ccc(=O)oc2c1C(CCN1CCN(c2ccccc2)CC1)c1ccc(N(C)C)cc1 (centres undefined)	0	0	-	26.1	-	0
CN1Cc2c(N3CCOCC3)nc3sc(C(=O)c4ccccc4)c(N)c3c2CC1(C)C	0	-36	0	-	0	0
C[C@@H]1CN([C@H](C)CO)C(=O)c2cc(NS(C)(=O)=O)ccc2O[C@@H]1CN(C)C(=O)Nc1ccc(F)cc1	0	0	-	0	0	0
Cc1[nH]c2ccccc2c1/C=N/NC(=O)Nc1ccccc1	0	-20	-	0	0	0
O=C(C1=NN[C@@H]2C(=O)N(c3ccccc3C(F)(F)F)C(=O)[C@H]12)c1cnccn1	-	0	27.2	0	-	0
O=C(C[C@@H]1CC[C@@H]2[C@H](COC[C@@H](O)CN2Cc2cccc(F)c2)O1)NCC1CCCCC1	0	0	0	0	0	0
Oc1ccc(Cl)cc1C1=NCCNC(C(F)(F)C(F)F)=C1	0	-22	-	-	0	0
COc1ccccc1C(=O)Nc1ccc2c(c1)C(=O)N(C)[C@H]1CC[C@H](CC(=O)Nc3cccc(C(C)C)c3)O[C@@H]1CO2	0	0	0	0	19	0
Cc1cnnn1-c1cccc([N+](=O)[O-])c1	0	0	-	0	0	0
Cn1cnc([N+](=O)[O-])c1Cl	0	0	0	0	0	0
SMILES	ERAP1 HTS inh	Ecoli rRNA inh	E-selectin induc	MLL AF4-AF9 inh	SIRT5 block	S100A4 inh HTS
O=C(C[C@@H]1C=C[C@H](NC(=O)CCN2CCCCC2)[C@H](CO)O1)Nc1ccccc1	0	0	0	0	0	0
CCOC(=O)N1CCN=C1SCc1ccc(Cl)c(Cl)c1	0	0	119	0	0	0
C[C@@H]1CN([C@H](C)CO)C(=O)c2ccccc2-c2ccccc2CO[C@@H]1CN(C)Cc1cccc(C(F)(F)F)c1	0	0	0	0	0	0
C[C@H](CO)N1C[C@H](C)[C@H](CN(C)C)Oc2c(NC(=O)c3ccncc3)cccc2C1=O	0	0	-	0	0	0
C[C@H](CO)N1C[C@H](C)[C@@H](CN(C)Cc2ccccc2)Oc2c(cccc2N(C)C)C1=O	0	0	-	0	0	0
COc1ccc2c3c([nH]c2c1)[C@@H](CO)N(C(=O)Nc1cccc(F)c1)CC31CCN(CC2CC2)CC1	0	0	0	25	-	0
COc1ccccc1CN1[C@H](CO)[C@H](c2ccccc2)C12CN(C(C)=O)C2	0	0	0	0	17	0
CO[C@H]1CN(C)C(=O)c2ccc(NC(C)=O)cc2OC[C@@H](C)N(C(=O)CC2CC2)C[C@H]1C	0	0	0	0	0	0
CCCCCOC(=O)Cn1c(=O)oc2ccccc21	0	0	0	0	0	0
CCCNC(=O)Nc1ccc2c(c1)C(=O)N(C)[C@@H]1CC[C@@H](CC(=O)NC3CCC3)O[C@H]1CO2	-	0	0	-	-	-
COc1ccccc1C(=O)NCCC(=O)Nc1ccc(OC(F)(F)F)cc1	0	0	-	0	101.5	0
CC(C)(C)c1ccc(-c2nc(N)nc(N)n2)cc1	-	0	-	0	0	0
O=C(C[C@H]1CC[C@@H]2[C@H](COC[C@H](O)CN2Cc2nccs2)O1)NCc1ccc(Cl)cc1	0	0	0	0	0	0
CN(C)CC(=O)N[C@@H]1CC[C@H](CCNC(=O)C2CC2)O[C@H]1CO	0	0	0	0	0	0
CCc1cccc(C)c1NC(=O)CCCN1C(=O)NC(C)(C)C1=O	0	0	26.6	0	0	0
CC1(C(=O)NCC2CC2)C=CC2(CCCCC2)N1C(=O)c1ccccc1 (centres undefined)	0	0	-	-	0	0
Nc1c(C(=O)NCc2ccccc2)c2nc3ccccc3nc2n1CCCN1CCOCC1	0	0	-	0	0	0
CC(=O)c1sc(Nc2ccccc2)nc1C	0	0	0	0	0	0
C/C=C/c1cnc2c(c1)C(=O)N([C@@H](C)CO)C[C@@H](C)[C@@H](CN(C)C(=O)NC1CCCCC1)O2	0	0	0	0	28	0
COc1cc(C(=O)NC(C)c2ccccc2)ccc1OCC(=O)N1CCOCC1 (centres undefined)	0	0	0	0	0	0
O=C(O)c1cccc(-c2ccc(/C=N/Nc3ccc([N+](=O)[O-])cc3)o2)c1	0	-38.5	0	0	0	0
COc1ccc2sc(-c3ccccc3OC)c(-c3ccc(O)cc3)c2c1	0	0	42	-	0	0
Cn1c(=O)c([N+](=O)[O-])c(-n2ccnc2)c2ccccc21	0	0	0	0	0	0
C/C=C/c1ccc2c(c1)O[C@@H](CN(C)C(=O)C1CCC1)[C@@H](C)CN([C@H](C)CO)S2(=O)=O	-	0	0	-	-	-
Cc1cc(C)nc(N/N=C/c2cc(Br)ccc2O)n1	0	-37	0	0	0	0

From PubChem BioAssay
